Laboratory results published in paper PMC6240402 (The Journal of allergy and clinical immunology, 2018).
“Also recorded” adds a separate entry of the source.

How the values were obtained:
[1] = tested on: sputum eosinophils / AHR; conditions: clinical trial; cited from earlier work
[2] = tested on: CCR3 (AML14.3D10-CCR3 cells); type: cell-based
Method in brief: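 AML14.3D10-CCR3 cells (an eosinophil-differentiated AML line stably expressing CCR3) were held 24, 48 or 72 h with vehicle or test compound at 1 μM. Medium was replaced daily with fresh complete medium containing compound. Cells were then challenged with CCL11 (12 nM). Each time point was compared with the 24 h point; mean ± SEM, n=3 experiments in triplicate.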

[3] = molecular target: T1, CCR3 (Homo sapiens, UniProt P51677); assay: CCR3 surface expression/internalization in AML14.3D10-CCR3 cells; type: cell-based
T1 sequence (P51677 1-355): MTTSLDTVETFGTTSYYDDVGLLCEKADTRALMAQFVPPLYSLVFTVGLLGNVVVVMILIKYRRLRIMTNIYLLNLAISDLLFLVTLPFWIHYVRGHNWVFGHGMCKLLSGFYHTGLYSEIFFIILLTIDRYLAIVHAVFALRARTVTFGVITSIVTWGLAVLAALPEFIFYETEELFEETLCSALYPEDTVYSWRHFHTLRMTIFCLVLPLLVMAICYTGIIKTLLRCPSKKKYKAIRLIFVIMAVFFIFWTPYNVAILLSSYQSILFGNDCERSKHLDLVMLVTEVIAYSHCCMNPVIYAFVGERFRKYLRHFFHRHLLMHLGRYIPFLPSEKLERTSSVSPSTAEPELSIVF
Method in brief: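 CCR3-transfected, eosinophil-differentiated AML14.3D10 cells were exposed for 30 min to vehicle, test peptide (0.01–10 μM) or comparator antagonists (1 μM), each with or without CCL11 (12 nM). Longer exposures ran 24–72 h at 1 μM, with daily medium/inhibitor renewal. Cells were blocked with 10% heat-inactivated human AB serum, stained with PE anti-CCR3 (5E8) or isotype, and analysed by flow cytometry. Values are mean ± SEM, n=3, in triplicate.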

[4] = molecular target: T1, CCR3; conditions: SB328437; cited from earlier work
[5] = tested on: lung eosinophils; conditions: subcutaneous 100 mg/kg, resuspended with Tween-80; cited from earlier work
[6] = Solubility observation; type: physicochemical; conditions: authors' own experience; unsuitable for iv injection
[7] = molecular target: T2, CCR3 (human blood eosinophils) (Homo sapiens, UniProt P51677); assay: CCR3 surface expression in human blood eosinophils, prolonged exposure; type: cell-based
T2 sequence (P51677 1-355): T1 sequence (P51677 1-355)
Method in brief: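 Eosinophils came from blood of mild allergic asthmatic donors, separated on a Ficoll-Paque gradient and then negatively selected. Cells got vehicle or 1 μM inhibitor, with or without CCL11 (12 nM), for 24, 48 or 72 h, refreshed daily with medium plus inhibitor. After blocking with 10% heat-inactivated human AB serum, cells were stained with PE anti-CCR3 (clone 5E8) or isotype control and read by flow cytometry. Surface CCR3 is given as % of vehicle: mean ± SEM, n=3, triplicate.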

[8] = molecular target: T2, CCR3 (human blood eosinophils); assay: Eotaxin-induced chemotaxis of blood eosinophils; type: cell-based; conditions: CCL11 12 nM, CCL24 20 nM, CCL26 100 nM
Method in brief: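 Eosinophils were taken from the blood of mild allergic asthmatic subjects, separated over a Ficoll-Paque Plus gradient, then purified by negative selection with an eosinophil isolation kit. The test peptide was given at 0.001–10 μM, with 4 h chemotaxis toward CCL11 (12 nM), CCL24 (20 nM) or CCL26 (100 nM). IC50 and IC90 were derived from the dose-response inhibition curves.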

[9] = molecular target: T3, CCR3 (AML14.3D10-CCR3 cells) (Homo sapiens, UniProt P51677); assay: Eotaxin-induced chemotaxis of AML14.3D10-CCR3 cells; type: cell-based; conditions: CCL11 12 nM, CCL24 20 nM, CCL26 100 nM
T3 sequence (P51677 1-355): T1 sequence (P51677 1-355)
Method in brief: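 Eosinophil-differentiated acute myeloid leukaemia line stably transfected to express CCR3. Cells exposed to the test peptide across 0.001–10 μM as a dose-response, then allowed to migrate for 4 h toward CCL11 (12 nM), CCL24 (20 nM) or CCL26 (100 nM). Read-out is inhibition of chemotaxis.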

[10] = molecular target: T1, CCR3; assay: 13C HSQC NMR binding to reductively methylated CCR3 positive membranes
Method in brief: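 13C HSQC spectra recorded on membranes carrying 13C-reductively methylated CCR3 (lysine di-13CH3 label), compared with CCR3-null membranes. Spectra were taken with or without 1 μM CCL11, in the presence or absence of 2 μM test peptide. Binding was judged from spectral comparisons between conditions.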

NC(=O)c1ccc(CNC(=O)NC[C@H]2CN(Cc3ccc(Cl)c(Cl)c3)CCO2)cc1 [GW766994]
AHR [1]: significant inhibition of AHR
sputum eosinophils [1]: trend towards inhibition of sputum eosinophils

COC(=O)[C@H](Cc1ccc([N+](=O)[O-])cc1)NC(=O)c1cccc2ccccc12 [SB328437]
drop in chemotaxis inhibition level over 72h ([2]; AML14.3D10-CCR3, 1 μM, CCL11 12 nM, 72h): 13.7%
CCL11/CCR3-mediated chemotaxis inhibition relative to R321 and UCB35625 ([2]; equimolar concentrations, 1 μM): less effective inhibitor of CCL11/CCR3-mediated chemotaxis
CCR3 internalization (discussion) ([3]; effect more pronounced with longer treatment times): partially or completely block CCR3 internalization
activity at CCR3 in eosinophils [4]: specific inhibitor of CCR3 in eosinophils
OVA-induced accumulation of eosinophils in lungs [5]: successfully suppress OVA-induced accumulation of eosinophils in the lungs
solubility [6]: solubility issues
CCR3 surface levels, prolonged exposure ([7]; 1 μM, up to 72h): failed to promote CCR3 cell surface accumulation; also recorded: no significant effect on receptor levels

CCL26: high affinity agonist chemokine of CCR3
induction of chemotaxis, blood eosinophils [8]: undergo CCR3-mediated chemotaxis
induction of chemotaxis, AML14.3D10-CCR3 [9]: undergo CCR3-mediated chemotaxis

CCL11: high affinity agonist chemokine of CCR3
induction of chemotaxis, blood eosinophils [8]: undergo CCR3-mediated chemotaxis
interference of CCL11 and R321 with each other's binding ([10]; 1 μM CCL11 and 2 μM R321): neither CCL11 nor R321 interfere with each other’s binding to the receptor
effect on CCR3 HSQC signals ([10]; 1 μM CCL11 or 2 μM R321): specifically reduced the intensity of CCR3 signals
induction of chemotaxis, AML14.3D10-CCR3 [9]: undergo CCR3-mediated chemotaxis
CCR3 internalized from cell surface ([3]; AML14.3D10-CCR3, CCL11 30 min, flow cytometry): More than 50%
CCR3 surface expression, 24h, CCL11 alone ([7]; CCL11 12 nM alone, 24h, % of vehicle): ~ 68%
CCR3 surface expression, 72h, CCL11 alone ([7]; CCL11 12 nM alone, 72h, % of vehicle): ~ 18%

B1: CCL24: high affinity agonist chemokine of CCR3 (protein, UniProt O00175 27-119, looked up)
C-C motif chemokine 24: VVIPSPCCMFFVSKRIPENRVVSYQLSSRSTCLKAGVIFTTKKGQQFCGDPKQEWVQRYMKNLDAKQKKASPRARAVAVKGPVQRYPGNQTTC
induction of chemotaxis, blood eosinophils [8]: undergo CCR3-mediated chemotaxis
induction of chemotaxis, AML14.3D10-CCR3 [9]: undergo CCR3-mediated chemotaxis
